In publication PMC7689742 (Clinical Pharmacology and Therapeutics, 2020):
In brackets after ≈: the same amount, converted by molar mass. Several values for one entry are separate records, joined by “and”; a condition that tells them apart may be missing. Equal values may be shown once. Read-outs that look alike come from different tables or passages of the source.

Experiments:
[1] = 1:1 complex with HP‐β‐CD; cited from earlier work
[2] = Determination of the binding constant; format: physicochemical; conditions: for k complex (M^−1) / k complex: 1:1 complex with HP‐β‐CD, source Internal data
[3] = Determination of the binding constant; format: physicochemical; conditions: aqueous, 48 hours, ambient
Outline: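 Excess test compound was added to sealed glass vials of aqueous α-cyclodextrin or HP-β-CD at several concentrations. Vials were shaken 48 h at ambient conditions to equilibrate, then centrifuge-filtered to remove solids. Dissolved compound was quantified by HPLC with diode array detection. k_complex = [complex]/([intrinsic solubility]·[free cyclodextrin]).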

[4] = Pharmacokinetic study in pentagastrin‐pretreated dogs with or without HP‐β‐CD; format: in vivo, dog; conditions: for AUC 0‐∞ / Fenebrutinib recovered in feces / Cmax / Tmax: 100 mg tablets; for Cmax / Tmax: male, beagle, dog, plasma, po, 100 mg
Outline: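 Fasted male beagles got intramuscular pentagastrin at 6 µg/kg about 30 min before dosing. They then had oral gavage of pH 2 water (control) or HP-β-CD in pH 2 water (0.8, 2 or 8 g total), each plus water to 250 mL, followed by two 50 mg tablets (n = 4/group). Plasma was sampled 5 min–24 h and assayed by LC-MS/MS (LLOQ 1.02 ng/mL). Cumulative fecal recovery was measured. Groups were compared by one-way ANOVA with Bonferroni's test.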

GastroPlus human model = conditions: for clearance: both, human, plasma, oral
MDCK cell monolayer = experiment: Permeability across an MDCK cell monolayer; format: in vitro ADME, canine; conditions: HP‐β‐CD:fenebrutinib molar ratio 1.56 (266 mg HP‐β‐CD)
Outline: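 MDCK cells with canine Mdr1 knocked out by CRISPR-Cas9 were grown 5 days on 1 µm pore polyester inserts. Monolayers were equilibrated 20 min at 37°C in HBSS with 10 mM Hepes, pH 7.4. Donor held 20 µM test compound, 50 µM lucifer yellow and 0–20% w/v HP-β-CD. Apical-to-basolateral receivers were sampled at 30, 60 and 90 min. Quantitation was by LC-MS/MS; Papp = (dQ/dt)/(A·C0).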

[5] = Physiochemical properties used for fenebrutinib
[6] = Itraconazole clinical DDI study, fenebrutinib PK in healthy subjects; format: in vivo, human
Outline: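 Single oral 100 mg test-compound dose on Day 1; after a 3-day washout, inhibitor 200 mg oral solution once daily Days 4–9, with co-dosed 100 mg test compound Day 10 and one more inhibitor dose Day 11. Overnight fast, 240 mL water, food withheld 4 h post-dose. Plasma sampled predose to 48 h on Days 1 and 10. Mixed-model least-squares means, 90% CI of difference.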

[7] = two‐compartment model fit to control group
[8] = dog model, from intravenous PK data
[9] = both, human, plasma, po, 100 mg

## CC(=O)Nc1nnc(S(N)(=O)=O)s1 [Acetazolamide]
[1]
  k complex: 85 M⁻¹

## Cc1nnc2n1-c1ccc(Cl)cc1C(c1ccccc1)=NC2 [Alprazolam]
[1]
  k complex: 250 M⁻¹

## CC[C@@]1(O)C(=O)OCc2c1cc1n(c2=O)Cc2cc3ccccc3nc2-1 [Camptothecin]
[1]
  k complex: 184 M⁻¹

## Cc1ccc(-c2cc(C(F)(F)F)nn2-c2ccc(S(N)(=O)=O)cc2)cc1 [Celecoxib]
[2]
  k complex (M^−1): 3,000 M^−1

## CN1C(=O)CN=C(c2ccccc2)c2cc(Cl)ccc21 [Diazepam]
[1]
  k complex: 184 M⁻¹

## CC/C(=C(/CC)c1ccc(O)cc1)c1ccc(O)cc1 [Diethylstilbestrol]
[1]
  k complex (M^−1): 59,200 M^−1

## O=C(O)c1cc(-c2ccc(F)cc2F)ccc1O [Diflunisal]
[2]
  k complex (M^−1): 1,600 M^−1

## C[C@H]1O[C@@H](O[C@H]2[C@@H](O)C[C@H](O[C@H]3[C@@H](O)C[C@H](O[C@H]4CC[C@@]5(C)[C@H](CC[C@@H]6[C@@H]5C[C@@H](O)[C@]5(C)[C@@H](C7=CC(=O)OC7)CC[C@]65O)C4)O[C@@H]3C)O[C@@H]2C)C[C@H](O)[C@@H]1O [Digoxin]
[1]
  k complex (M^−1): 6,800 M^−1

## Clc1ccc(COC(Cn2ccnc2)c2ccc(Cl)cc2Cl)cc1 (stereo not drawn) [Econazole]
[1]
  k complex: 180 M⁻¹

## C[C@]12CC[C@@H]3c4ccc(O)cc4CC[C@H]3[C@@H]1CC[C@@H]2O [Estradiol]
[1]
  k complex (M^−1): 38,600 M^−1

## C[C@H]1CN(C2COC2)CCN1c1ccc(Nc2cc(-c3ccnc(N4CCn5c(cc6c5CC(C)(C)C6)C4=O)c3CO)cn(C)c2=O)nc1 [Fenebrutinib]
[3]
  k complex with α‐CD: 4,000 M^−1
[4]; HP‐β‐CD 0 g
  AUC 0‐∞: 28.9 ± 6.98 µg/h/mL
  Fenebrutinib recovered in feces: 3.48 ± 0.681 mg
  Cmax: 3940 ± 225 ng/mL
  Tmax: 0.875 ± 0.25 h
[4]; HP‐β‐CD 0.8 g
  AUC 0‐∞: 17.4 ± 6.92 µg/h/mL
  Fenebrutinib recovered in feces: 11.2 ± 2.39 mg
  increase of recovery in feces vs control: ~3 fold
  Cmax: 2090 ± 243 ng/mL
  Tmax: 1.38 ± 1.11 h
[4]; HP‐β‐CD 2 g
  AUC 0‐∞: 8.38 ± 1.94 µg/h/mL
  Fenebrutinib recovered in feces: 15.6 ± 8.99 mg
  AUC decrease vs control: ~3.5 fold
  Cmax decrease vs control: ~3.5 fold
  increase of recovery in feces vs control: ~4.5 fold
  Cmax: 1110 ± 142 ng/mL
  Tmax: 2 ± 1.15 h
[4]; HP‐β‐CD 8 g
  AUC 0‐∞: 4.46 ± 2.07 µg/h/mL
  Fenebrutinib recovered in feces: 22.7 ± 7.76 mg
  AUC decrease vs control: about 7 fold
  increase of recovery in feces vs control: about 6.5 fold
  Cmax: 447 ± 204 ng/mL
  Tmax: 3 h
GastroPlus human model
  clearance: 19.2 mL/min/kg
GastroPlus human model; 100 mg
  clearance: 35 mL/min/kg
GastroPlus human model; residual method on elimination phases
  reduction of systemic clearance in the presence of itraconazole: approximately 45%
GastroPlus human model; [7]
  transfer rate constant from the central to peripheral compartment: 0.5 h⁻¹
  transfer rate constant from the peripheral to central compartment: 0.19 h⁻¹
MDCK cell monolayer
  reduction in P app: ~2 fold
[2]
  k complex (M^−1): 200,000 M^−1
[2]; aqueous, 48 hours, ambient
  k complex with HP‐β‐CD: 2 × 10^5 M^−1 and ~ 2 × 10^5 M^−1
[5]
  particle size distribution median diameter (D50): 12 µm
[5]; pH 2.3
  solubility: 36000 µg/mL (≈ 54200 µM)
[5]; pH 6.5, fassif
  solubility: 9 µg/mL (≈ 13.5 µM)
[5]; pH 7.8, aqueous buffer
  solubility: 0.1 µg/mL (≈ 0.15 µM)
GastroPlus dog model; [8]
  transfer rate constant from the central to peripheral compartment: 0.08 h⁻¹
  transfer rate constant from the peripheral to central compartment: 0.2 h⁻¹
GastroPlus dog model; dog, plasma, iv
  clearance: 6 mL/min/kg
[6]; 100 mg fenebrutinib oral alone, healthy subjects
  AUC0–24h: 1.11 ± 0.359 µg/h/mL
[6]; 100 mg fenebrutinib with 200 mg itraconazole oral solution (steady state)
  AUC0–24h: 2.45 ± 0.588 µg/h/mL
[6]; [9]
  Cmax: 221 ± 82.5 ng/mL
  Tmax: 1.56 ± 0.629 h
  half-life: 8.26 ± 2.33 h

## CN1C(=O)CN=C(c2ccccc2F)c2cc([N+](=O)[O-])ccc21 [Flunitrazepam]
[1]
  k complex (M^−1): 1,100 M^−1

## C[C@]12CCC(=O)C=C1CC[C@@H]1[C@@H]2[C@@H](O)C[C@@]2(C)[C@H]1CC[C@]2(O)C(=O)CO [Hydrocortisone]
[1]
  k complex (M^−1): 1,900 M^−1

## Clc1ccc(COC(Cn2ccnc2)c2ccc(Cl)cc2Cl)c(Cl)c1 (stereo not drawn) [Miconazole]
[1]
  k complex: 260 M⁻¹

## COc1ccc2cc([C@H](C)C(=O)O)ccc2c1 [Naproxen]
[1]
  k complex: 780 M⁻¹

## CCn1cc(C(=O)O)c(=O)c2cc(F)c(N3CCNCC3)cc21 [Norfloxacin]
[2]
  k complex: 5 M⁻¹

## C[C@]12C=CC(=O)C=C1CC[C@@H]1[C@@H]2[C@@H](O)C[C@@]2(C)[C@H]1CC[C@]2(O)C(=O)CO [Prednisolone]
[1]
  k complex: 958 M⁻¹

## CS(=O)(=O)c1ccc(C2=C(c3ccccc3)C(=O)OC2)cc1 [Rofecoxib]
[2]
  k complex: 190 M⁻¹

## Cc1cc(NS(=O)(=O)c2ccc(N)cc2)no1 [Sulfamethoxazole]
[1]
  k complex: 360 M⁻¹

## Nc1ccc(S(=O)(=O)Nc2nccs2)cc1 [Sulfathiazole]
[2]
  k complex: 450 M⁻¹

## Cc1nnc2n1-c1ccc(Cl)cc1C(c1ccccc1Cl)=NC2 [Triazolam]
[1]
  k complex: 200 M⁻¹
